ChEMBL document CHEMBL1135601, “Synthesis and biolocalization of water-soluble sapphyrins” (J Med Chem, 2002)

Assays:
[1] = Biodistribution after day 1 in mouse brain; type: ADME, organism-based
In short: (§1)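 Female outbred CD-1 nude mice (18-20 g) bearing subcutaneous human pancreatic adenocarcinoma UB 290896 (2 × 2 mm pieces, right flank; used at tumor diameter 4.5-5.5 mm). Aqueous solution (∼1 mmol L-1) given subcutaneously at 15 µmol kg-1 per day for 3 days. Mice killed 1, 3, 6 or 9 days after the last injection. Five mice per time point, plus 5 noninjected controls.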

[2] = Biodistribution after day 1 in mouse tumor; type: ADME, organism-based; in short: as §1
[3] = Biodistribution after day 3 in mouse muscle; type: ADME, organism-based, Muscle tissue; in short: as §1
[4] = Biodistribution after day 3 in mouse lung; type: ADME, organism-based; in short: as §1
[5] = Biodistribution after day 1 in mouse heart; type: ADME, organism-based; in short: as §1
[6] = Biodistribution after day 6 in mouse liver; type: ADME, organism-based; in short: as §1
[7] = Biodistribution after day 1 in mouse spleen; type: ADME, organism-based; in short: as §1
[8] = Biodistribution after day 1 in mouse liver; type: ADME, organism-based; in short: as §1
[9] = Biodistribution after day 1 in mouse muscle; type: ADME, organism-based, Muscle tissue; in short: as §1
[10] = Biodistribution after day 6 in mouse tumor; type: ADME, organism-based; in short: as §1
[11] = Biodistribution after day 6 in mouse brain; type: ADME, organism-based; in short: as §1
[12] = Biodistribution after day 1 in mouse kidney; type: ADME, organism-based; in short: as §1
[13] = Biodistribution after day 3 in mouse spleen; type: ADME, organism-based; in short: as §1
[14] = Biodistribution after day 3 in mouse heart; type: ADME, organism-based; in short: as §1
[15] = Biodistribution after day 3 in mouse tumor; type: ADME, organism-based; in short: as §1
[16] = Biodistribution after day 6 in mouse lung; type: ADME, organism-based; in short: as §1
[17] = Biodistribution after day 6 in mouse kidney; type: ADME, organism-based; in short: as §1
[18] = Biodistribution after day 3 in mouse blood; type: ADME, organism-based; in short: as §1
[19] = Biodistribution after day 3 in mouse liver; type: ADME, organism-based; in short: as §1
[20] = Biodistribution after day 1 in mouse blood; type: ADME, organism-based; in short: as §1
[21] = Biodistribution after day 3 in mouse brain; type: ADME, organism-based; in short: as §1
[22] = Biodistribution after day 6 in mouse muscle; type: ADME, organism-based, Muscle tissue; in short: as §1
[23] = Biodistribution after day 6 in mouse heart; type: ADME, organism-based; in short: as §1
[24] = Biodistribution after day 1 in mouse lung; type: ADME, organism-based; in short: as §1
[25] = Biodistribution after day 6 in mouse blood; type: ADME, organism-based; in short: as §1
[26] = Biodistribution after day 3 in mouse kidney; type: ADME, organism-based; in short: as §1
[27] = Biodistribution after day 6 in mouse spleen; type: ADME, organism-based; in short: as §1
[28] = Biodistribution after day 9 in mouse liver; type: ADME, organism-based; in short: as §1
[29] = Biodistribution after day 9 in mouse blood; type: ADME, organism-based; in short: as §1
[30] = Biodistribution after day 9 in mouse lung; type: ADME, organism-based; in short: as §1
[31] = Biodistribution after day 9 in mouse spleen; type: ADME, organism-based; in short: as §1
[32] = Biodistribution after day 9 in mouse brain; type: ADME, organism-based; in short: as §1
[33] = Biodistribution after day 9 in mouse muscle; type: ADME, organism-based, Muscle tissue; in short: as §1
[34] = Biodistribution after day 9 in mouse tumor; type: ADME, organism-based; in short: as §1
[35] = Biodistribution after day 9 in mouse heart; type: ADME, organism-based; in short: as §1
[36] = Biodistribution after day 9 in mouse kidney; type: ADME, organism-based; in short: as §1

| Compound | concentration at 1 day [1] [ng/g] | concentration at 1 day [2] [ng/g] | concentration at 3 day [3] [ng/g] | concentration at 3 day [4] [ng/g] | concentration at 1 day [5] [ng/g] | concentration at 6 day [6] [ng/g] | concentration at 1 day [7] [ng/g] | concentration at 1 day [8] [ng/g] | concentration at 1 day [9] [ng/g] | concentration at 6 day [10] [ng/g] | concentration at 6 day [11] [ng/g] | concentration at 1 day [12] [ng/g] | concentration at 3 day [13] [ng/g] | concentration at 3 day [14] [ng/g] | concentration at 3 day [15] [ng/g] | concentration at 6 day [16] [ng/g] | concentration at 6 day [17] [ng/g] | concentration at 3 day [18] [ng/g] | concentration at 3 day [19] [ng/g] | concentration at 1 day [20] [ng/g] | also measured |
| --- | --- | --- | --- | --- | --- | --- | --- | --- | --- | --- | --- | --- | --- | --- | --- | --- | --- | --- | --- | --- | --- |
| CCc1c(CC)c2cc3nc(cc4[nH]c(c(C)c4CC)c4[nH]c(cc5nc(cc1[nH]2)C(CCC(=O)N(CCO)CCO)=C5C)c(CC)c4C)C(C)=C3CCC(=O)N(CCO)CCO [SAPPHYRIN] | 240 | 109000 | 760 | 710 | 950 | 1200 | 1290 | 1420 | 1020 | 130000 | 290 | 440 | 1390 | 960 | 220000 | 710 | 460 | 900 | 1500 | 500 | concentration at 3 day [21]: 270 ng/g; concentration at 6 day [22]: 710 ng/g; concentration at 6 day [23]: 760 ng/g; concentration at 1 day [24]: 480 ng/g; concentration at 6 day [25]: 500 ng/g; concentration at 3 day [26]: 330 ng/g; concentration at 6 day [27]: 960 ng/g |
| C=CC1=C(C)c2cc3nc(cc4[nH]c(cc5[nH]c(cc1n2)c(C)c5CCC(=O)NC1C(O)OC(CO)C(O)C1O)c(CCC(=O)NC1C(O)OC(CO)C(O)C1O)c4C)C(C=C)=C3C (stereo not given) [PORPHYRIN] | 420 | 34000 | 4200 | 1700 | 2700 | 1320 | 22000 | 1100 | 3500 | 260000 | 320 | 700 | 16000 | 1450 | 131000 | 1400 | 4300 | 900 | 800 | 1090 | concentration at 9 day [28]: 960 ng/g; concentration at 9 day [29]: 800 ng/g; concentration at 9 day [30]: 2300 ng/g; concentration at 9 day [31]: 9000 ng/g; concentration at 9 day [32]: 370 ng/g; concentration at 9 day [33]: 3600 ng/g; concentration at 9 day [34]: 37000 ng/g; concentration at 3 day [21]: 410 ng/g; concentration at 6 day [22]: 5100 ng/g; concentration at 9 day [35]: 2400 ng/g; concentration at 6 day [23]: 1700 ng/g; concentration at 1 day [24]: 2000 ng/g; concentration at 9 day [36]: 510 ng/g; concentration at 6 day [25]: 980 ng/g; concentration at 3 day [26]: 3100 ng/g; concentration at 6 day [27]: 12000 ng/g |
| CCC1=C(CC)c2cc3[nH]c(cc4[nH]c(c(C)c4CC)c4[nH]c(cc5nc(cc1n2)C(CCC(=O)NCCOCCOCCN)=C5C)c(CC)c4C)c(C)c3CCC(=O)NCCOCCOCCN | 500 | 4200 | 29000 | 19000 | 2000 | 4200 | 1300 | 210 | 1900 | 51000 | 2400 | 640 | 11000 | 15500 | 114000 | 7000 | 3800 | 3020 | 25000 | 1690 | concentration at 3 day [21]: 5000 ng/g; concentration at 6 day [22]: 45000 ng/g; concentration at 6 day [23]: 9200 ng/g; concentration at 1 day [24]: 1700 ng/g; concentration at 6 day [25]: 2450 ng/g; concentration at 3 day [26]: 6800 ng/g; concentration at 6 day [27]: 3300 ng/g |
| CCc1c(CC)c2cc3nc(cc4[nH]c(c(C)c4CC)c4[nH]c(cc5nc(cc1[nH]2)C(CCC(=O)NCCN(CCN)CCN)=C5C)c(CC)c4C)C(C)=C3CCC(=O)NCCN(CCN)CCN | 870 | 58000 | 36000 | 13000 | 3100 | 10000 | 4100 | 1030 | 3600 | 49000 | 160 | 2800 | 8000 | 10700 | 89000 | 3200 | 1700 | 3400 | 13000 | 950 | concentration at 3 day [21]: 400 ng/g; concentration at 6 day [22]: 22000 ng/g; concentration at 6 day [23]: 5200 ng/g; concentration at 1 day [24]: 2500 ng/g; concentration at 6 day [25]: 1170 ng/g; concentration at 3 day [26]: 5700 ng/g; concentration at 6 day [27]: 3900 ng/g |
| CCc1c(CC)c2cc3nc(cc4[nH]c(c(C)c4CC)c4[nH]c(cc5nc(cc1[nH]2)C(CCC(=O)NC1C(O)OC(CO)C(O)C1O)=C5C)c(CC)c4C)C(C)=C3CCC(=O)NC1C(O)OC(CO)C(O)C1O (stereo not given) | 550 | 32000 | 21000 | 8000 | 5400 | 370 | 3600 | 290 | 8000 | 330000 | 750 | 1100 | 7800 | 9000 | 66000 | 6000 | 1500 | 2000 | 430 | 1440 | concentration at 9 day [28]: 470 ng/g; concentration at 9 day [29]: 1500 ng/g; concentration at 9 day [30]: 8000 ng/g; concentration at 9 day [31]: 9700 ng/g; concentration at 9 day [32]: 520 ng/g; concentration at 9 day [33]: 11000 ng/g; concentration at 9 day [34]: 23000 ng/g; concentration at 3 day [21]: 770 ng/g; concentration at 6 day [22]: 17000 ng/g; concentration at 9 day [35]: 6000 ng/g; concentration at 6 day [23]: 6400 ng/g; concentration at 1 day [24]: 4900 ng/g; concentration at 9 day [36]: 2800 ng/g; concentration at 6 day [25]: 2200 ng/g; concentration at 3 day [26]: 1900 ng/g; concentration at 6 day [27]: 8000 ng/g |
| CCc1c(CC)c2cc3nc(cc4[nH]c(c(C)c4CC)c4[nH]c(cc5nc(cc1[nH]2)C(CCC(=O)NCCOCCOCCO)=C5C)c(CC)c4C)C(C)=C3CCC(=O)NCCOCCOCCO | 2700 | 22000 | 9300 | 11000 | 8000 | 16000 | 4600 | 14000 | 10000 | 180000 | 4300 | 3100 | 11000 | 7800 | 130000 | 19000 | 52000 | 9300 | 61000 | 7000 | concentration at 3 day [21]: 4300 ng/g; concentration at 6 day [22]: 3400 ng/g; concentration at 6 day [23]: 4800 ng/g; concentration at 1 day [24]: 13000 ng/g; concentration at 6 day [25]: 3400 ng/g; concentration at 3 day [26]: 59000 ng/g; concentration at 6 day [27]: 14000 ng/g |
